Experimental data: ChEMBL document CHEMBL3108692, “Potent Targeting of the STAT3 Protein in Brain Cancer Stem Cells: A Promising Route for Treating Glioblastoma” (ACS Med Chem Lett, 2013)
Each block holds one compound with its values, some of them ahead of it. Activity calls are given as the source filed them. The rule behind the calls is not given here.

Assays:
[1] = Cytotoxicity against human 73M cells assessed as cell viability after 8 days by Alamar Blue assay; assay type: functional, cell-based; conditions: 192 h
[2] = Cytotoxicity against human 30M cells assessed as cell viability after 8 days by Alamar Blue assay; assay type: functional, cell-based; conditions: 192 h
[3] = target: T1, Signal transducer and activator of transcription 3 (Homo sapiens, UniProt P40763); test: Competitive binding affinity to STAT3 SH2 domain (unknown origin) assessed as inhibition of interaction with FAMpYLPQTV after 15 to 30 mins by fluorescent polarization assay
T1 sequence (P40763 whole entry, the tested form may be a part): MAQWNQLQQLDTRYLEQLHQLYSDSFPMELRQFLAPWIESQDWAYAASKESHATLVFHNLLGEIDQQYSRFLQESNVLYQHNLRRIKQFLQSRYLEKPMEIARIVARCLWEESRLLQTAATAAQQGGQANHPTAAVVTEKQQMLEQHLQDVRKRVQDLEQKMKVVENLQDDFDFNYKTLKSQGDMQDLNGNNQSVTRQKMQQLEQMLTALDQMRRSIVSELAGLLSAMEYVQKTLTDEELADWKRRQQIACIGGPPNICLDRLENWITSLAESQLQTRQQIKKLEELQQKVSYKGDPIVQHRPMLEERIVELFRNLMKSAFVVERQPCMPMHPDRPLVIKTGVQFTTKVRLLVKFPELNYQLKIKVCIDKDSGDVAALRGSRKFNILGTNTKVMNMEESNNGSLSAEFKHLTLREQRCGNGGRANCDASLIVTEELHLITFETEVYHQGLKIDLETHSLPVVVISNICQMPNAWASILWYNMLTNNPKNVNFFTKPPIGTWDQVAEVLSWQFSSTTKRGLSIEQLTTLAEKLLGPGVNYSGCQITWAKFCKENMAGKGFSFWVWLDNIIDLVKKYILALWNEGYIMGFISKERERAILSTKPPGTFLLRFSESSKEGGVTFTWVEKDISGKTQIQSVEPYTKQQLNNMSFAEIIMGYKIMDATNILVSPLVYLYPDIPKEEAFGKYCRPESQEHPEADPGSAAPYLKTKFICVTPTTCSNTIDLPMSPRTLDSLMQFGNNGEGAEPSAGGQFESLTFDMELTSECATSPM

[4] = target: Tyrosine-protein kinase Fyn (Homo sapiens) (UniProt P06241); test: Inhibition of FYN (unknown origin) SH3 domain expressed in HEK293 cells at 500 nM preincubated for 1 hr followed by compound washout measured after 30 mins by qPCR analysis; assay type: cell-based
Chain of Tyrosine-protein kinase Fyn (Homo sapiens) (P06241 2-537 limits assumed): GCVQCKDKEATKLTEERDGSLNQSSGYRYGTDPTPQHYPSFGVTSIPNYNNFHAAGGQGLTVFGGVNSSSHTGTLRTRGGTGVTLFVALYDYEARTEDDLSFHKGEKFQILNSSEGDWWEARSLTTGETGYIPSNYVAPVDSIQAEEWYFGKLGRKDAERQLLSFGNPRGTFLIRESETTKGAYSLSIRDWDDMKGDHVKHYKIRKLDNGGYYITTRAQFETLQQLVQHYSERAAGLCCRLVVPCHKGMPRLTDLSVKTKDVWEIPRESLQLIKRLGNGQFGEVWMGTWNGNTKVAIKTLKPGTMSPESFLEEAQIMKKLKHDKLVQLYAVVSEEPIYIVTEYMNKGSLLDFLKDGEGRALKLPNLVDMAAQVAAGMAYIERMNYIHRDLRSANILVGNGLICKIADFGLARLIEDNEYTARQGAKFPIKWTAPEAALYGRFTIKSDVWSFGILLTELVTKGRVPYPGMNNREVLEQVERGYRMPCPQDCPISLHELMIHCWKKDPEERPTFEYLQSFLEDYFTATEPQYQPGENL

[5] = target: T1, Signal transducer and activator of transcription 3; test: Inhibition of STAT3 phosphorylation at Y705 in human 73M cells at 1 uM; assay type: cell-based
Method in brief: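 Human 73M glioblastoma brain tumour stem cells were exposed to the inhibitor alongside the JAK2 inhibitor reference WP1066. Activated STAT3 was then read out by Western blot for STAT3 phosphorylated at Y705.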

[6] = test system: BT73; test: Antitumor activity against human BT73 cells xenografted in NOD-SCID mouse assessed as decrease in tumor size at 10 mg/kg, ip administered as 4 days on/3 days off schedule measured 2 hrs post last dose by hematoxylin/eosin staining; assay type: functional, organism-based; parameters: dose 10 mg/kg
Method in brief: (§1)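 Mice were NOD-SCID with orthotopic BT73 human glioma xenografts. Starting on day 7, they received 10 intraperitoneal doses of 10 mg/kg or vehicle on a 4 days on/3 days off schedule. Animals were killed 2 h after the last dose and brain tumors excised. Read-outs were hematoxylin/eosin staining for tumor cellularity and immunohistochemistry for pSTAT3, Ki67 (proliferation) and TUNEL (apoptosis).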

[7] = target: Proto-oncogene tyrosine-protein kinase Src (Homo sapiens) (UniProt P12931); test: Inhibition of c-Src (unknown origin) at 5 uM after 120 mins relative to control
Chain of Proto-oncogene tyrosine-protein kinase Src (Homo sapiens) (P12931 2-536 limits assumed): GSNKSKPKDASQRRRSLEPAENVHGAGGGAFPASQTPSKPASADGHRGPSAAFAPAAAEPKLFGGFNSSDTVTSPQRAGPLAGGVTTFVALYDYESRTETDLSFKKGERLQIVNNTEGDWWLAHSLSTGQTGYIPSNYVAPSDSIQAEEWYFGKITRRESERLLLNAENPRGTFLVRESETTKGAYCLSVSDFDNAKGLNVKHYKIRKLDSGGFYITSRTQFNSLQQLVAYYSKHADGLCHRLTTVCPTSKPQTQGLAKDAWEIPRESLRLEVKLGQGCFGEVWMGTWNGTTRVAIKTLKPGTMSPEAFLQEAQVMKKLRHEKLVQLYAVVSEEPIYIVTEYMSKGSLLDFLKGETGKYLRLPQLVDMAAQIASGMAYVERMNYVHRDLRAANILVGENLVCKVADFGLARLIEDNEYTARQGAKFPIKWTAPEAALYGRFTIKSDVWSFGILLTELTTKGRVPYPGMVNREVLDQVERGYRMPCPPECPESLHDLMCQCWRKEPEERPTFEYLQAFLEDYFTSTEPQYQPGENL

[8] = Cytotoxicity against human 73EF cells assessed as cell viability after 3 days by Alamar Blue assay; conditions: 72 h
[9] = target: Tyrosine-protein kinase JAK2 (Homo sapiens) (UniProt O60674); test: Inhibition of JAK2 in human 147EF cells after 6 hrs by Western blotting analysis; assay type: cell-based
Chain of Tyrosine-protein kinase JAK2 (Homo sapiens) (O60674 whole entry, the tested form may be a part): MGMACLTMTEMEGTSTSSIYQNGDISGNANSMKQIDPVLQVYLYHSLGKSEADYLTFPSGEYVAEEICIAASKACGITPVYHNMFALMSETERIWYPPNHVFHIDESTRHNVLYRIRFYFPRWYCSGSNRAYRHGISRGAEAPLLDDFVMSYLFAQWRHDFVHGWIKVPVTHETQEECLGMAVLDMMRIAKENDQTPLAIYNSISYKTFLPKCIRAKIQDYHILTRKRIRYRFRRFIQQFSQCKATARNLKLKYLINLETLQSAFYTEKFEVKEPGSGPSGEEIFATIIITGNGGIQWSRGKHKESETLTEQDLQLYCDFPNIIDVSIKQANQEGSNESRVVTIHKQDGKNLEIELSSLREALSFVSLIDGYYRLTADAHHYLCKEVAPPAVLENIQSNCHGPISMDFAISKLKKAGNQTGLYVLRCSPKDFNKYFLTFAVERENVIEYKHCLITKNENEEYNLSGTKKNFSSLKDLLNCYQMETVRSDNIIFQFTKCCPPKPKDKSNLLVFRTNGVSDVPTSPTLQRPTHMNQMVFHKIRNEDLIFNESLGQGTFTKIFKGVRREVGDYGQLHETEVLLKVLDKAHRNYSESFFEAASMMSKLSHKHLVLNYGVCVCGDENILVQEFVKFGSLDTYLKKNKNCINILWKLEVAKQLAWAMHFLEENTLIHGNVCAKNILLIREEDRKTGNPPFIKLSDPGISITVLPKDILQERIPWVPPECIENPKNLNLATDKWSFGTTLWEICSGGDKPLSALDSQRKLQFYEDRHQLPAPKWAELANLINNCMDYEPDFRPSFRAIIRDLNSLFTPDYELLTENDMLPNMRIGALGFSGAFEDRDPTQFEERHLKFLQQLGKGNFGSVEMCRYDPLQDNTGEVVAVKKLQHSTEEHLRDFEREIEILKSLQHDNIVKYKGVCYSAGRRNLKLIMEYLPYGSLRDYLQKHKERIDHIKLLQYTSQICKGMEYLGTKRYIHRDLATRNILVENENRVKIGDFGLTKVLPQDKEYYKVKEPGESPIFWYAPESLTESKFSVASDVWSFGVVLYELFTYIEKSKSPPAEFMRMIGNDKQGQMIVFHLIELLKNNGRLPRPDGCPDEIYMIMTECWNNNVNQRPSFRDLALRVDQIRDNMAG

[10] = target: Platelet-derived growth factor receptor beta (Homo sapiens) (UniProt P09619); test: Inhibition of PDGFRB (unknown origin) expressed in HEK293 cells at 500 nM preincubated for 1 hr followed by compound washout measured after 30 mins by qPCR analysis relative to control; assay type: cell-based
[11] = cells; conditions: Homo sapiens, 72 h
[12] = target: Tyrosine-protein kinase JAK2 (Homo sapiens) (UniProt O60674); test: Inhibition of JAK2 (unknown origin) at 5 uM after 120 mins relative to control
[13] = target: Mitogen-activated protein kinase 3 (Homo sapiens) (UniProt P27361); test: Inhibition of ERK1 (unknown origin) at 5 uM after 120 mins
Chain of Mitogen-activated protein kinase 3 (Homo sapiens) (P27361 whole entry): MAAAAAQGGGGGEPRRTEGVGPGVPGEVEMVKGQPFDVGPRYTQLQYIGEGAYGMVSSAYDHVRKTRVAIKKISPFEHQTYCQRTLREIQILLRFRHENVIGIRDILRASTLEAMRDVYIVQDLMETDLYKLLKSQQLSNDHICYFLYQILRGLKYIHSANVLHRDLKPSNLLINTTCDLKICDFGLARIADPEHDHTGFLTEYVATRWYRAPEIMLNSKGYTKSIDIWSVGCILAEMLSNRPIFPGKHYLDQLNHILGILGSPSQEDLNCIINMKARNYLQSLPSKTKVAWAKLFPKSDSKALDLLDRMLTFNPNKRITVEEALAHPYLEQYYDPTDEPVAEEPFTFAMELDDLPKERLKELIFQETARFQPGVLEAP

[14] = Cytotoxicity against human 67EF cells assessed as cell viability after 3 days by Alamar Blue assay; conditions: 72 h
[15] = target: T1, Signal transducer and activator of transcription 3; test: Inhibition of STAT3 phosphorylation at Y705 in human 147EF cells at 0.1 to 1 uM after 3 hrs by Western blotting analysis; assay type: cell-based
[16] = Cytotoxicity against HF2006 cells assessed as cell viability at 5 uM after 3 days by Alamar Blue assay; assay type: cell-based; conditions: human, 72 h
Method in brief: (§2)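 Normal human fetal astrocytes (healthy, non-tumor cells) were exposed to compounds at concentrations up to 5 μM, with viability as the cytotoxicity read-out.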

[17] = target: Proto-oncogene tyrosine-protein kinase Src (Homo sapiens) (UniProt P12931); test: Inhibition of Src in human 147EF cells after 6 hrs by Western blotting analysis; assay type: cell-based
[18] = target: Tyrosine-protein kinase JAK1 (Homo sapiens) (UniProt P23458); test: Inhibition of JAK1 (unknown origin) at 5 uM after 120 mins
Chain of Tyrosine-protein kinase JAK1 (Homo sapiens) (P23458 whole entry, the tested form may be a part): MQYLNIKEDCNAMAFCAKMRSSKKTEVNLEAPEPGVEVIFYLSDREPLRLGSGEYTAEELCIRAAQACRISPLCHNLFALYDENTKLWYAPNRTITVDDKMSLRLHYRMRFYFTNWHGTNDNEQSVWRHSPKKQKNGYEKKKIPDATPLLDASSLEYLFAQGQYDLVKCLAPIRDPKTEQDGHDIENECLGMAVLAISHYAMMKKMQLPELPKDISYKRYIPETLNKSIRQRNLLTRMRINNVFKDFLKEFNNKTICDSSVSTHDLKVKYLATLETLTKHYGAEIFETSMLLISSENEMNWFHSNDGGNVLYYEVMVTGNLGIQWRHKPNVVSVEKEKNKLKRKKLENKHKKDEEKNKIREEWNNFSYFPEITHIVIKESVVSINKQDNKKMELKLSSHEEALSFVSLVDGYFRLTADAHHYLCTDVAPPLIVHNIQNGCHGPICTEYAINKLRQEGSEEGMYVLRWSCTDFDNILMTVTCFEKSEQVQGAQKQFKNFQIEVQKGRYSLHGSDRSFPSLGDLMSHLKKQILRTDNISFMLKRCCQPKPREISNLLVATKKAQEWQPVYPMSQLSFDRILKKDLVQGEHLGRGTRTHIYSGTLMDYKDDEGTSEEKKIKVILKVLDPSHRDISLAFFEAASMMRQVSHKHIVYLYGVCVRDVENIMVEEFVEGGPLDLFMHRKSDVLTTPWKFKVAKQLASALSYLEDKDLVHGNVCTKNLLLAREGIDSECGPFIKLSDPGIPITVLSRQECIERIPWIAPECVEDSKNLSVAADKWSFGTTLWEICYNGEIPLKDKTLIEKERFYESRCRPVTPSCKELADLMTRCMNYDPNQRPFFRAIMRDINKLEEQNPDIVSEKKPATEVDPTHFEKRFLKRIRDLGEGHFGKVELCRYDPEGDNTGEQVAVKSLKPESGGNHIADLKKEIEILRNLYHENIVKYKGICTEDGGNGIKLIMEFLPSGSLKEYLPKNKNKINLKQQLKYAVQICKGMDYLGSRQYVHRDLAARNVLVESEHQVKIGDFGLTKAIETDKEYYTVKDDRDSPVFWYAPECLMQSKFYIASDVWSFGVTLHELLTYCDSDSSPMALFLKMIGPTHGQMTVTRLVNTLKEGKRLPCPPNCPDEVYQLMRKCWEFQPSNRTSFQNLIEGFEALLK

[19] = Cytotoxicity against human 30M cells assessed as cell viability after 3 days by Alamar Blue assay; conditions: 72 h
[20] = target: Tyrosine-protein kinase Fer (Homo sapiens) (UniProt P16591); test: Inhibition of FER (unknown origin) SH3 domain expressed in HEK293 cells at 500 nM preincubated for 1 hr followed by compound washout measured after 30 mins by qPCR analysis; assay type: cell-based
[21] = Cytotoxicity against HF2003 cells assessed as cell viability at 5 uM after 3 days by Alamar Blue assay; assay type: cell-based; conditions: human, 72 h; method in brief: as §2
[22] = test system: BT73; test: Antitumor activity against human BT73 cells xenografted in NOD-SCID mouse assessed as induction of apoptosis in tumor at 10 mg/kg, ip administered as 4 days on/3 days off schedule measured 2 hrs post last dose by TUNEL assay; assay type: functional, organism-based; parameters: dose 10 mg/kg; method in brief: as §1
[23] = target: Tyrosine-protein kinase Fes/Fps (Homo sapiens) (UniProt P07332); test: Inhibition of FES (unknown origin) SH3 domain expressed in HEK293 cells at 500 nM preincubated for 1 hr followed by compound washout measured after 30 mins by qPCR analysis; assay type: cell-based
[24] = organism: Homo sapiens; test: Inhibition of AKT phosphorylation in human 147EF cells at 0.1 to 1 uM after 3 hrs by Western blotting analysis; assay type: cell-based
[25] = Cytotoxicity against human 25EF cells assessed as cell viability after 3 days by Alamar Blue assay; conditions: 72 h
[26] = test system: BT73; test: Antitumor activity against human BT73 cells xenografted in NOD-SCID mouse assessed as tumor growth inhibition by measuring downregulation of Ki67 protein expression at 10 mg/kg, ip administered as 4 days on/3 days off schedule measured 2 hrs post last dose; assay type: functional, organism-based; parameters: dose 10 mg/kg; method in brief: as §1
[27] = target: RAC-alpha serine/threonine-protein kinase (Homo sapiens) (UniProt P31749); test: Inhibition of AKT1 (unknown origin) at 5 uM after 120 mins
Chain of RAC-alpha serine/threonine-protein kinase (Homo sapiens) (P31749 whole entry): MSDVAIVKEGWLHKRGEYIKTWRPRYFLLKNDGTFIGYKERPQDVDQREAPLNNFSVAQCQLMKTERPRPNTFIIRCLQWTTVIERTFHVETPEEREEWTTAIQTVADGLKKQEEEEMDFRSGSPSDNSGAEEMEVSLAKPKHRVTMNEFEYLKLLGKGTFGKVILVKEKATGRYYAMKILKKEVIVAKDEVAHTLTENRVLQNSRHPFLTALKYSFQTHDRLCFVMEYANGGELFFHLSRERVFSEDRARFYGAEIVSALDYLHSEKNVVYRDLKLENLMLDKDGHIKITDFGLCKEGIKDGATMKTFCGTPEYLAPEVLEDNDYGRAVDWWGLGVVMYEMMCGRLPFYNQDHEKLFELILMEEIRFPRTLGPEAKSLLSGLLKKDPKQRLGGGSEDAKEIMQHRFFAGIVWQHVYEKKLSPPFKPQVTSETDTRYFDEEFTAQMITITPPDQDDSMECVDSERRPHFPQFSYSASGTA

[28] = organism: Homo sapiens; test: Inhibition of MAPK in human 147EF cells after 6 hrs by Western blotting analysis; assay type: cell-based
[29] = target: Tyrosine-protein kinase JAK2 (Homo sapiens) (UniProt O60674); test: Inhibition of JAK2 (unknown origin) SH2 domain expressed in HEK293 cells at 500 nM preincubated for 1 hr followed by compound washout measured after 30 mins by qPCR analysis; assay type: cell-based
[30] = target: T2, Signal transducer and activator of transcription 5A (Homo sapiens, UniProt P42229); test: Binding affinity to His-tagged STAT5 (unknown origin) by SPR spectroscopic analysis
T2 sequence (P42229 whole entry): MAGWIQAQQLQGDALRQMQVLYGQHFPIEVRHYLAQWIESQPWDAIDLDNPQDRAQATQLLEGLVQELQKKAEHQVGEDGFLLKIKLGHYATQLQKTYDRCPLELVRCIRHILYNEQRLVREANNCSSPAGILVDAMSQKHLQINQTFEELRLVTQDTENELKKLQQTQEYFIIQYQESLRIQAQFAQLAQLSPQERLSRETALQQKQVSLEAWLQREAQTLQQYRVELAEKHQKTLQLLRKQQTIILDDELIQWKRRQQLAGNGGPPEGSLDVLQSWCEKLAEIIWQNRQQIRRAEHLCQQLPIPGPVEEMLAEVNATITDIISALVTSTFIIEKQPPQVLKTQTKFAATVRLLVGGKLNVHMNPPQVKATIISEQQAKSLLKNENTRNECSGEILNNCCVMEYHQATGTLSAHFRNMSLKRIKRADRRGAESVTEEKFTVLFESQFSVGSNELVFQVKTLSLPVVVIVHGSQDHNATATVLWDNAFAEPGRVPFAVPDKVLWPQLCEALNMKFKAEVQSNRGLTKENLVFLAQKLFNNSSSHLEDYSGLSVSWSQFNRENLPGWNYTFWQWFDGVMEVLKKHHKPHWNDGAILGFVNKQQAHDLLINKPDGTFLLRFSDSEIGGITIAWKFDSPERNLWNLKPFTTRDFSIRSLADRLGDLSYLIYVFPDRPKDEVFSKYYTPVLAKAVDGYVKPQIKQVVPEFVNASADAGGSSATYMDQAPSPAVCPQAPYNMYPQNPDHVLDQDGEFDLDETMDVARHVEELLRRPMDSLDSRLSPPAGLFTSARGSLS
Method in brief: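 SPR binding to STAT3 and STAT5 proteins was run at several analyte concentrations: 5.000, 1.667, 0.556 and 0.185 μM.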

[31] = organism: Homo sapiens; test: Inhibition of AKT in human 147EF cells after 6 hrs by Western blotting analysis; assay type: cell-based
[32] = Cytotoxicity against human 84EF cells assessed as cell viability after 3 days by Alamar Blue assay; conditions: 72 h
[33] = target: Epidermal growth factor receptor (Homo sapiens) (UniProt P00533); test: Inhibition of EGFR in human 147EF cells after 6 hrs by Western blotting analysis; assay type: cell-based
[34] = test system: Mus musculus; test: In vivo inhibition of STAT3 phosphorylation in tumor of NOD-SCID mouse xenografted with human BT73 cells at 10 mg/kg, ip administered as 4 days on/3 days off schedule measured 2 hrs post last dose; assay type: functional, organism-based; parameters: dose 10 mg/kg; method in brief: as §1
[35] = target: Tyrosine-protein kinase JAK1 (Homo sapiens) (UniProt P23458); test: Inhibition of JAK1 (unknown origin) SH2 domain expressed in HEK293 cells at 500 nM preincubated for 1 hr followed by compound washout measured after 30 mins by qPCR analysis; assay type: cell-based
[36] = organism: Homo sapiens; test: Induction of apoptosis in human 147EF cells assessed as PARP cleavage at 0.1 to 1 uM after 3 hrs by Western blotting analysis; assay type: functional, cell-based
[37] = target: Platelet-derived growth factor receptor beta (Homo sapiens) (UniProt P09619); test: Inhibition of PDGFRB (unknown origin) at 10 uM by enzymatic assay

inhibition [4]: inactive | inhibition [5]: Active | inhibition [7]: 50% | inhibition [9]: inactive | inhibition [10]: 35% | IC50 [11]: 66 nM | inhibition [12]: 50% | inhibition [13]: inactive | inhibition [15]: Active | inhibition [17]: inactive | inhibition [18]: inactive | inhibition [20]: inactive | inhibition [23]: inactive | inhibition [27]: inactive | inhibition [29]: inactive | Kd [30]: 464 nM | inhibition [33]: inactive | inhibition [35]: inactive | inhibition [37]: inactive
Compound: CN(CC(=O)N(Cc1ccc(C2CCCCC2)cc1)c1ccc(C(=O)O)cc1)S(=O)(=O)c1c(F)c(F)c(F)c(F)c1F
Activity [6]: Active | IC50 [8]: 162 nM | IC50 [1]: 1030 nM | IC50 [14]: 106 nM | Activity [16]: Non-toxic | IC50 [2]: 430 nM | IC50 [19]: 100 nM | Activity [21]: Non-toxic | Activity [22]: Active | inhibition [24]: Active | IC50 [25]: 234 nM | TGI [26]: Active | inhibition [28]: inactive | inhibition [31]: inactive | IC50 [32]: 102 nM | inhibition [34]: Active | Activity [36]: Active

inhibition [7]: 50% | inhibition [9]: inactive | inhibition [12]: 50% | inhibition [13]: inactive | inhibition [17]: inactive | inhibition [18]: inactive | inhibition [27]: inactive | inhibition [33]: inactive
Compound: CN(CC(=O)N(Cc1ccc(C2CCCCC2)cc1)c1ccc(C(=O)NO)cc1)S(=O)(=O)c1c(F)c(F)c(F)c(F)c1F
Activity [16]: Non-toxic | Activity [21]: Non-toxic | inhibition [28]: inactive | inhibition [31]: inactive

inhibition [3]: inactive
Compound: COC(=O)c1ccc(N(Cc2ccc(C3CCCCC3)cc2)C(=O)CN(C)S(=O)(=O)c2c(F)c(F)c(F)c(F)c2F)cc1

inhibition [3]: inactive
Compound: CCOP(=O)(Cc1ccc(N(Cc2ccc(C3CCCCC3)cc2)C(=O)CN(C)S(=O)(=O)c2c(F)c(F)c(F)c(F)c2F)cc1)OCC

Further lines, the compound ahead of its results:

Compound: C[C@H](NC(=O)/C(C#N)=C/c1cccc(Br)n1)c1ccccc1 [WP 1066]
IC50 [1]: 2100 nM | IC50 [2]: 1800 nM

Compound: CN(CC(=O)N(Cc1ccc(C2CCCCC2)cc1)c1ccc(C(=O)OCOC(=O)C(C)(C)C)cc1)S(=O)(=O)c1c(F)c(F)c(F)c(F)c1F
inhibition [3]: inactive

Compound: CN(CC(=O)N(Cc1ccc(C2CCCCC2)cc1)c1ccc(C(=O)O)c(O)c1)S(=O)(=O)c1c(F)c(F)c(F)c(F)c1F
inhibition [15]: Active | IC50 [19]: 2000 nM | inhibition [24]: Active | Activity [36]: Active
